From PubChem BioAssay
Results filed as inconclusive are left out.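 How the source made its calls, unless noted: active means viability at or below 27.92% in each of two runs, the all-compound median minus 4 SD; inconclusive means no clear call, values can overlap the other calls; inactive means the rest.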

Tests used:
[1] = S. cerevisiae growth inhibition in permissive medium (OD615), pilot counter-assay for S. cerevisiae lifespan shortening project, permissive growth control (AID 705;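 active means growth inhibition above 25% in both replicates, a cutoff set 3 SD above the mean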); settings: OD615, 24 h, at 10 µM, active compounds read high
Procedure, shortened: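 System: S. cerevisiae with engineered DeaD lifespan system / Measured by: absorbance (optical density) at 615 nm / Read-out: reduction in yeast growth (OD615) / Times: 4 h cell pre-growth, 24 h exposure at 30 °C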

[2] = S. cerevisiae growth inhibition in restrictive medium, OD615, pilot screen, restrictive growth control, yeast lifespan reduction project (AID 706;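 active means growth inhibition above a set limit, 3 SD over mean compound inhibition, in both replicates, cut at about 43% in these data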;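 further: modified DeaD lifespan yeast strain shifted to restrictive glucose medium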); settings: OD615, 48 h, at 10 µM, active compounds read high
Procedure, shortened: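 System: Engineered S. cerevisiae DeaD strain | Buffer or medium: Glucose-based CSMM-D restrictive medium | Schedule: 4 h pre-incubation, 48 h exposure at 30 °C | Technique: Optical density at 615 nm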

[3] = doxorubicin toxicity protection in MRP-1 cells – H69AR cells, CellTiter-Glo, duplicate, MRP-1 activator project, pilot screen (AID 807;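 active means viability increase at or above a cutoff of the median across tested compounds plus 3 SD, cut at about 8.5% in these data, passing the limit was not always enough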;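 further: compound pretreatment 18-22 h then 72 h combined with doxorubicin; 0% = doxorubicin alone and 100% = vehicle without doxorubicin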); settings: H69AR viability with doxorubicin, CellTiter-Glo luminescence; at 10 µM; active compounds read high
[4] = viability of HCT116 without oncogenic beta-catenin – human colon tumor cells, pilot screen (AID 823;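 active means cell viability at or below a set limit in both duplicate runs, the limit being the all-compound median minus 4 SD, cut at about 23% in these data, passing the limit was not always enough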;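 further: 0% = wells killed by 20 µM Hyamine and 100% = untreated DMSO cell wells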); settings: HCT116 beta-catenin knockout viability, CellTiter-Glo, 60 h; at 10 µM; active compounds read low
[5] = viability of PTEN-null HCT116 cells – cell-based, HCT116 clonal line, CellTiter-Glo, pilot screen (AID 824); settings: HCT116 PTEN-deleted viability, 60 h, at 10 µM, active compounds read low;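 further: 0% = 20 µM Hyamine control and 100% = vehicle cell control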
[6] = RAM pathway blockade in budding yeast – dse1pr::URA3 reporter, 5-FOA selection, pilot screen (AID 869;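 active means inhibition over a set limit, the all-compound mean plus 3 SD, in both replicate runs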;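 further: 0% = DMSO wells with no growth and 100% = 10 µM 1-NA-PP1 with full growth; RAM network block rescues cells from 5-FOA so hits raise OD615 growth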); settings: S. cerevisiae dse1pr::URA3 5-FOA growth, OD615, 2 d; at 10 µM; active compounds read high; strain carries analog-sensitive mutant Cbk1 kinase
[7] = RAM signaling pathway blockade in yeast – S. cerevisiae, Pdr1DBD-CYC8 efflux-inhibited sensitized strain, primary screen (AID 1298;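 active means RAM network inhibition above 8.4% in each of two replicates, 3 SD over the compound average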;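 further: 0% = DMSO untreated cells without growth and 100% = 10 µM 1-NA-PP1 full growth; higher means more yeast growth rescued from 5-FOA killing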); settings: S. cerevisiae cbk1-as DSE1-URA3 strain, 5-FOA growth OD615, 2 d; at 50 µM; active compounds read high

CN(C)Cc1nc2c([nH]1)c(=O)n(C)c(=O)n2C
inactive: growth inhibition [1] -6.75% | growth inhibition [2] -18% | viability increase [3] -1.31% | viability [4] 95.1% | viability [5] 92.7% | inhibition [6] 1% | RAM network inhibition [7] 4.51%

COc1ccccc1NC(=O)Cc1noc(CSc2nnc(C)s2)n1
inactive: growth inhibition [1] -3.75% | growth inhibition [2] 0.765% | viability increase [3] -2.11% | viability [4] 97.2% | viability [5] 97.6% | inhibition [6] 0.43% | RAM network inhibition [7] 5.03%

Cc1nn(Cc2ccccc2)c(N)c1-c1ccccc1
inactive: growth inhibition [1] -8.39% | growth inhibition [2] -9.23% | viability increase [3] -0.57% | viability [4] 95.2% | viability [5] 87.1% | inhibition [6] 2.53% | RAM network inhibition [7] 2.53%

O=C(c1cc2c(ccc3ccccc32)oc1=O)N1CCN(CCO)CC1
inactive: growth inhibition [1] -9.81% | growth inhibition [2] -3.65% | viability increase [3] -2.23% | viability [4] 88.8% | viability [5] 93.7% | inhibition [6] 3.29% | RAM network inhibition [7] -1.69%

CC1CCN(C(=O)CN2C(=O)C(=O)c3ccccc32)CC1
inactive: growth inhibition [1] 3.92% | growth inhibition [2] -0.215% | viability increase [3] -5.16% | viability [4] 100% | viability [5] 97.1% | inhibition [6] 1.33% | RAM network inhibition [7] 3.27%

CCCC(=O)N1CCN(C2=NS(=O)(=O)c3ccccc32)CC1
inactive: growth inhibition [1] -0.28% | growth inhibition [2] 12.9% | viability increase [3] -0.68% | viability [4] 103% | viability [5] 98.5% | inhibition [6] -0.175% | RAM network inhibition [7] 3.82%

COc1cccc(CNC(=O)CCS(=O)(=O)c2cccc3nonc23)c1
inactive: growth inhibition [1] -13.5% | growth inhibition [2] -21.2% | viability increase [3] -3.04% | viability [4] 93.2% | viability [5] 91% | inhibition [6] 1.75% | RAM network inhibition [7] 0.46%

O=C(CCCc1ccccc1)NCc1cn2ccsc2n1
inactive: growth inhibition [1] -8.33% | growth inhibition [2] 6.95% | viability increase [3] 0.97% | viability [4] 103% | viability [5] 105% | inhibition [6] 1.31% | RAM network inhibition [7] 5.11%

O=C(CN1CCOc2ccccc21)NC1CCN(Cc2ccccc2)CC1
inactive: growth inhibition [1] -5.57% | growth inhibition [2] -4.21% | viability increase [3] -3.28% | viability [4] 77% | viability [5] 85.5% | inhibition [6] 3.18% | RAM network inhibition [7] 5.65%

CCCCCn1c(C(C)NC(=O)CCC)nc2ccccc21 (configuration not stated)
inactive: growth inhibition [1] -3.78% | growth inhibition [2] -2.23% | viability increase [3] -1.22% | viability [4] 85.7% | viability [5] 88.7% | inhibition [6] -0.165% | RAM network inhibition [7] 2.32%

C/C=C/Cn1c(N(C)Cc2ccccc2)nc2c1c(=O)[nH]c(=O)n2C
inactive: growth inhibition [1] -17.4% | growth inhibition [2] -23.1% | viability increase [3] 0.04% | viability [4] 102% | viability [5] 87.6% | inhibition [6] 0.445% | RAM network inhibition [7] 3.49%

Cc1cc(C)n2nc(SCC#N)nc2n1
inactive: growth inhibition [1] -7.25% | growth inhibition [2] -4.04% | viability increase [3] -2.41% | viability [4] 95.4% | viability [5] 95.4% | inhibition [6] 0.2% | RAM network inhibition [7] 4.36%

CCN(CC)C(=O)CN(Cc1ccccc1)S(=O)(=O)c1ccc(F)cc1
inactive: growth inhibition [1] -8.49% | growth inhibition [2] -11.4% | viability increase [3] -0.99% | viability [4] 93.8% | viability [5] 97.5% | inhibition [6] 1.32% | RAM network inhibition [7] 2.88%

O=C(C1CCCN(S(=O)(=O)c2cccc3cccnc23)C1)N1CCc2ccccc21 (configuration not stated)
inactive: growth inhibition [1] -2.7% | growth inhibition [2] -3.75% | viability increase [3] -5.63% | viability [4] 68.7% | viability [5] 66.7% | inhibition [6] 1.5% | RAM network inhibition [7] 3.58%

CC1CCN(c2nc3ccccc3nc2C(C#N)S(=O)(=O)c2ccccc2)CC1 (configuration not stated)
inactive: growth inhibition [1] -32.5% | growth inhibition [2] -14.6% | viability increase [3] -2.55% | viability [4] 91.4% | viability [5] 95.1% | inhibition [6] 1.22% | RAM network inhibition [7] 4.37%

O=C(O)CC1SC(=Nc2ccccc2)N(c2ccccc2)C1=O (configuration not stated)
inactive: growth inhibition [1] -21.4% | growth inhibition [2] -13.2% | viability increase [3] -1.21% | viability [4] 98.1% | viability [5] 99.4% | inhibition [6] 1.24% | RAM network inhibition [7] 2.93%

O=C(C1CCN(S(=O)(=O)c2cccc3cccnc23)CC1)N1CCN(C2CCCC2)CC1
inactive: growth inhibition [1] -9.46% | growth inhibition [2] 7.92% | viability increase [3] -1.82% | viability [4] 94.3% | viability [5] 99.2% | inhibition [6] 0.96% | RAM network inhibition [7] 0.11%

O=C(c1ccc(S(=O)(=O)N2CCOCC2)cc1)N1CCN(c2ccccc2)CC1
inactive: growth inhibition [1] -12.5% | growth inhibition [2] 2.02% | viability increase [3] 0.13% | viability [4] 93.7% | viability [5] 101% | inhibition [6] 1.82% | RAM network inhibition [7] 1.64%

C=C(C)CSc1nnc(-c2ccc(OC)c(OC)c2)n1N
inactive: growth inhibition [1] 11.8% | growth inhibition [2] 7.34% | viability increase [3] -0.31% | viability [4] 96% | viability [5] 99.2% | inhibition [6] -0.36% | RAM network inhibition [7] 3.74%

COc1cccc(NC2=CC(=O)CC(C)(C)C2)c1
inactive: growth inhibition [1] 4.23% | growth inhibition [2] 0.02% | viability increase [3] -0.06% | viability [4] 95% | viability [5] 99.2% | inhibition [6] 0.5% | RAM network inhibition [7] 1.95%

CC(C)COC(=O)c1cc(=O)[nH]c2ccccc12
inactive: growth inhibition [1] -4.92% | growth inhibition [2] -14.4% | viability increase [3] -2.47% | viability [4] 87.4% | viability [5] 84.1% | inhibition [6] 0.855% | RAM network inhibition [7] 0.1%

CC(=O)c1cccc(NC(=O)C2CCCN(S(=O)(=O)c3cccc4cccnc34)C2)c1 (configuration not stated)
inactive: growth inhibition [1] -10.5% | growth inhibition [2] -5.17% | viability increase [3] -2.34% | viability [4] 83.5% | viability [5] 73.7% | inhibition [6] 2.18% | RAM network inhibition [7] 4.5%

COc1ccc(NC(=O)c2cc3c(=O)n(C)c4ccccc4c3n2C)cc1OC
inactive: growth inhibition [1] -0.735% | growth inhibition [2] -6.07% | viability increase [3] -5.17% | viability [4] 93.8% | viability [5] 80.9% | inhibition [6] 2.05% | RAM network inhibition [7] 5.74%

CCN1CCN(CCNC(=O)CS(=O)(=O)Cc2nc(-c3ccc(C)cc3)oc2C)CC1
inactive: growth inhibition [1] -13.7% | growth inhibition [2] -28.7% | viability increase [3] 0.44% | viability [4] 87.2% | viability [5] 93.7% | inhibition [6] 0.22% | RAM network inhibition [7] 3.16%

CCOc1ccc(N(CC(=O)NCc2ccccc2)S(=O)(=O)c2c(C)noc2C)cc1
inactive: growth inhibition [1] -21.6% | growth inhibition [2] -21.6% | viability increase [3] -0.68% | viability [4] 101% | viability [5] 95.1% | inhibition [6] 4.04% | RAM network inhibition [7] 3.95%

N#CC1=C(SCC(N)=O)NC(=O)CC1c1ccccc1Cl (configuration not stated)
inactive: growth inhibition [1] -3.39% | growth inhibition [2] -17.1% | viability increase [3] -2.43% | viability [4] 98% | viability [5] 96.5% | inhibition [6] 0.635% | RAM network inhibition [7] -0.49%

Cc1cc(C)n2nc(C(=O)Oc3ccc4c(c3)OCO4)nc2n1
inactive: growth inhibition [1] -3.75% | growth inhibition [2] -24% | viability increase [3] -1.75% | viability [4] 99% | viability [5] 104% | inhibition [6] 1.7% | RAM network inhibition [7] 3.06%

C=CCNC(=O)C1CC(=O)N(c2ccc(Br)cc2)C1 (configuration not stated)
inactive: growth inhibition [1] -16.9% | growth inhibition [2] -14.1% | viability increase [3] -1.65% | viability [4] 95.5% | viability [5] 95.3% | inhibition [6] 0.655% | RAM network inhibition [7] 0.56%

CCOc1ccccc1NC(=O)CSc1nnc(Cn2c(=O)sc3ccccc32)n1C
inactive: growth inhibition [1] -8.96% | growth inhibition [2] 9.08% | viability increase [3] -2.73% | viability [4] 91.5% | viability [5] 92% | inhibition [6] 1.48% | RAM network inhibition [7] 2.49%

CCOc1ccc(-n2c(SCC(=O)NCc3ccco3)nc3c([nH]c4ccccc43)c2=O)cc1
inactive: growth inhibition [1] -2.76% | growth inhibition [2] -7.4% | viability increase [3] -3.17% | viability [4] 68.5% | viability [5] 64.1% | inhibition [6] 1.14% | RAM network inhibition [7] 7.07%

CCOc1ccc(-c2nnc3ccc(SCC(=O)N4CCCCC4)nn23)cc1
inactive: growth inhibition [1] -0.225% | growth inhibition [2] 9.67% | viability increase [3] -4.24% | viability [4] 110% | viability [5] 101% | inhibition [6] 2.06% | RAM network inhibition [7] 1.25%

Cc1ccccc1-c1nc(CS(=O)CC(=O)NCc2ccccc2)c(C)o1 (configuration not stated)
inactive: growth inhibition [1] 0.295% | growth inhibition [2] 7.02% | viability increase [3] 1.37% | viability [4] 101% | viability [5] 101% | inhibition [6] 0.655% | RAM network inhibition [7] 4%

COc1c(Cl)cc(-c2noc(C)c2C(=O)NCc2ccc3c(c2)OCO3)cc1Cl
inactive: growth inhibition [1] -16.4% | growth inhibition [2] -10.4% | viability increase [3] -1.08% | viability [4] 89% | viability [5] 84% | inhibition [6] 1.19% | RAM network inhibition [7] 4.27%

O=C(c1cccc(S(=O)(=O)N2CCOCC2)c1)N1CCOCC1
inactive: growth inhibition [1] -3.56% | growth inhibition [2] -5.11% | viability increase [3] -0.71% | viability [4] 101% | viability [5] 97.9% | inhibition [6] 0.835% | RAM network inhibition [7] 1.18%

CCOc1ccc2nc(N3CCCC(C(=O)N4CCN(CC)CC4)C3)sc2c1 (configuration not stated)
inactive: growth inhibition [1] -4.44% | growth inhibition [2] -8.34% | viability increase [3] 0.55% | viability [4] 102% | viability [5] 96.2% | inhibition [6] 0.775% | RAM network inhibition [7] 2.01%

Cn1c(CCNC(=O)c2ccc(F)cc2)nc2ccccc21
inactive: growth inhibition [1] 0.71% | growth inhibition [2] -11% | viability increase [3] 2.04% | viability [4] 105% | viability [5] 99.7% | inhibition [6] 1.2% | RAM network inhibition [7] 4.26%
